Test results taken from PMC9359741 (Clinical Cancer Research, 2022).
Where “and” joins values, the source holds several entries; their conditions need not be identical. Equal values may be shown once. Read-outs that look alike come from different tables or passages of the source.

Tested on: patients with selected advanced solid tumors
Type: in vivo, human
How it was run: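 Adults (≥18 y) with histologically or cytologically confirmed selected advanced solid tumours. Oral test compound started at 200 mg QD, with planned escalation to 400 mg QD, plus anti-PD-1 antibody 2 mg/kg IV every 3 weeks. DLT incidence defined the MTD (DLT criteria in supplement). AEs and lab abnormalities were graded by CTCAE v4.03 in all patients given ≥1 dose and summarized descriptively.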

[1] = Phase 1b, ARRY-382 200 mg, N = 6
[2] = Phase 1b, ARRY-382 300 mg, N = 6
[3] = Phase 1b, ARRY-382 400 mg, N = 7

## Cc1cccc(Cn2nc(C3CC3)c3c(NC(=O)c4cnc5cc(OCCN6CCN(C)CC6)ccn45)cccc32)n1 [ARRY-382]
300-mg cohort: Grade 3 acute pancreatitis
  Patients with DLTs: 1/6
400-mg cohort: Grade 2 increased CPK, Grade 3 increased ALT, AST and bilirubin
  Patients with DLTs: 2/7
Phase 1b
  MTD (and RP2D) of ARRY-382 in combination with pembrolizumab: 300 mg QD
  Patients with a Grade 4 AE: 6 (31.6%) n (%)
  Patients with a grade 3 AE: 9 (47.4%) n (%)
  Patients with ≥1 TEAE: 94.7%
  Permanently discontinued due to AEs: 2 (10.5%) n (%)
Phase 1b, 12 due to disease progression, 3 for reasons unknown
  Deaths: Fifteen
Phase 1b, 200-mg cohort
  ARRY-382-related grade ≥3 AEs: 50.0%
Phase 1b, 200-mg cohort, one patient
  Discontinued due to AEs (primary reason): 16.7%
Phase 1b, 300-mg cohort
  ARRY-382-related grade ≥3 AEs: 100.0%
Phase 1b, 300-mg cohort, one patient
  ARRY-382-related SAE (Grade 3 ALT and AST increased): 16.7%
Phase 1b, 400-mg cohort
  ARRY-382-related grade ≥3 AEs: 42.9%
[1]
  ARRY-382-related AEs: ALT increased: 2 (33.3) n (%)
  ARRY-382-related AEs: AST increased: 1 (16.7) n (%)
  ARRY-382-related AEs: All AEs: 5 (83.3%) n (%) and 5 (83.3) n (%)
  ARRY-382-related AEs: Amylase increased: 1 (16.7) n (%)
  ARRY-382-related AEs: Blood CPK increased: 2 (33.3) n (%)
  ARRY-382-related AEs: Blood alkaline phosphatase increased: 1 (16.7) n (%)
  ARRY-382-related AEs: Chills: 1 (16.7) n (%)
  ARRY-382-related AEs: Fatigue: 2 (33.3) n (%)
  ARRY-382-related AEs: Lipase increased: 1 (16.7) n (%)
  ARRY-382-related AEs: Nausea: 0 (0.0) n (%)
  ARRY-382-related AEs: Pruritus: 2 (33.3) n (%)
  ARRY-382-related AEs: Pyrexia: 1 (16.7) n (%)
  ARRY-382-related AEs: Rash maculo-papular: 1 (16.7) n (%)
  ARRY-382-related AEs: Thrombocytopenia: 0 (0.0) n (%)
[2]
  ARRY-382-related AEs: ALT increased: 3 (50.0) n (%)
  ARRY-382-related AEs: AST increased: 5 (83.3) n (%)
  ARRY-382-related AEs: All AEs: 6 (100.0%) n (%) and 6 (100.0) n (%)
  ARRY-382-related AEs: Amylase increased: 3 (50.0) n (%)
  ARRY-382-related AEs: Blood CPK increased: 3 (50.0) n (%)
  ARRY-382-related AEs: Blood alkaline phosphatase increased: 2 (33.3) n (%)
  ARRY-382-related AEs: Chills: 0 (0.0) n (%)
  ARRY-382-related AEs: Fatigue: 2 (33.3) n (%)
  ARRY-382-related AEs: Lipase increased: 4 (66.7) n (%)
  ARRY-382-related AEs: Nausea: 1 (16.7) n (%)
  ARRY-382-related AEs: Pruritus: 2 (33.3) n (%)
  ARRY-382-related AEs: Pyrexia: 0 (0.0) n (%)
  ARRY-382-related AEs: Rash maculo-papular: 2 (33.3) n (%)
  ARRY-382-related AEs: Thrombocytopenia: 1 (16.7) n (%)
[3]
  ARRY-382-related AEs: ALT increased: 2 (28.6) n (%)
  ARRY-382-related AEs: AST increased: 2 (28.6) n (%)
  ARRY-382-related AEs: All AEs: 5 (71.4%) n (%) and 5 (71.4) n (%)
  ARRY-382-related AEs: Amylase increased: 1 (14.3) n (%)
  ARRY-382-related AEs: Blood CPK increased: 2 (28.6) n (%)
  ARRY-382-related AEs: Blood alkaline phosphatase increased: 2 (28.6) n (%)
  ARRY-382-related AEs: Chills: 1 (14.3) n (%)
  ARRY-382-related AEs: Fatigue: 0 (0.0) n (%)
  ARRY-382-related AEs: Lipase increased: 1 (14.3) n (%)
  ARRY-382-related AEs: Nausea: 2 (28.6) n (%)
  ARRY-382-related AEs: Pruritus: 0 (0.0) n (%)
  ARRY-382-related AEs: Pyrexia: 1 (14.3) n (%)
  ARRY-382-related AEs: Rash maculo-papular: 1 (14.3) n (%)
  ARRY-382-related AEs: Thrombocytopenia: 1 (14.3) n (%)
Phase 1b, Total, N = 19
  ARRY-382-related AEs: ALT increased: 7 (36.8) n (%)
  ARRY-382-related AEs: AST increased: 8 (42.1) n (%)
  ARRY-382-related AEs: All AEs: 16 (84.2%) n (%) and 16 (84.2) n (%)
  ARRY-382-related AEs: Amylase increased: 5 (26.3) n (%)
  ARRY-382-related AEs: Blood CPK increased: 7 (36.8) n (%)
  ARRY-382-related AEs: Blood alkaline phosphatase increased: 5 (26.3) n (%)
  ARRY-382-related AEs: Chills: 2 (10.5) n (%)
  ARRY-382-related AEs: Fatigue: 4 (21.1) n (%)
  ARRY-382-related AEs: Lipase increased: 6 (31.6) n (%)
  ARRY-382-related AEs: Nausea: 3 (15.8) n (%)
  ARRY-382-related AEs: Pruritus: 4 (21.1) n (%)
  ARRY-382-related AEs: Pyrexia: 2 (10.5) n (%)
  ARRY-382-related AEs: Rash maculo-papular: 4 (21.1) n (%)
  ARRY-382-related AEs: Thrombocytopenia: 2 (10.5) n (%)
Phase 1b, all patients
  ARRY-382-related increased ALT: 36.8%
  ARRY-382-related increased AST: 42.1%
  ARRY-382-related increased CPK: 36.8%
